According to ChEMBL document CHEMBL1142148, “Antibiotic susceptibility profile of bifidobacteria as affected by oxgall, acid, and hydrogen peroxide stress” (2007):
Converted amounts (≈) assume the structure as drawn.

How the values were obtained:
Bifidobacterium animalis [1] = test: Antimicrobial activity against Bifidobacterium animalis ATCC 27536; assay type: functional
Outline: (§1)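 Broth microdilution in MRS plus 0.05% L-cysteine-HCl. Mid-log culture adjusted to OD650 0.1, giving about 2.5 × 10^4 to 5.0 × 10^4 CFU/well, then added to twofold serial dilutions of agent. Plates incubated anaerobically at 37°C for 18 h and read at OD650. MIC is the lowest concentration matching the uninoculated blank OD, taken as the median of four repeats.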

Bifidobacterium bifidum [2] = test: Antimicrobial activity against Bifidobacterium bifidum R0071; assay type: functional; outline: as §1
Bifidobacterium bifidum [3] = test: Antimicrobial activity against Bifidobacterium bifidum ATCC 15696; assay type: functional; outline: as §1
Bifidobacterium bifidum [4] = test: Antimicrobial activity against Bifidobacterium bifidum BB12; assay type: functional; outline: as §1
Bifidobacterium breve [5] = test: Antimicrobial activity against Bifidobacterium breve ATCC 15700; assay type: functional; outline: as §1
[6] = Antimicrobial activity against Bifidobacterium infantis ATCC 15697; assay type: functional, Bifidobacterium longum subsp. infantis; settings: Bifidobacterium longum; outline: as §1
Bifidobacterium longum [7] = test: Antimicrobial activity against Bifidobacterium longum ATCC 15708; assay type: functional; outline: as §1
Bifidobacterium longum [8] = test: Antimicrobial activity against Bifidobacterium longum R0175; assay type: functional; outline: as §1
Bifidobacterium longum [9] = test: Antimicrobial activity against Bifidobacterium longum P/N 601377; assay type: functional; outline: as §1
[10] = system: Bifidobacterium pseudolongum; test: Antimicrobial activity against Bifidobacterium pseudolongum ATCC 25562; assay type: functional; outline: as §1
[11] = system: Bifidobacterium thermophilum; test: Antimicrobial activity against Bifidobacterium thermophilum ATCC 25866; assay type: functional; outline: as §1
Bifidobacterium breve [12] = test: Antimicrobial activity against Bifidobacterium breve R0070; assay type: functional; outline: as §1
Bifidobacterium animalis [13] = test: Antimicrobial activity against 60 min 1 M HCl-stressed Bifidobacterium animalis ATCC 27536 after 18 hrs; assay type: functional
Outline: (§2)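 Mid-log MRS culture pelleted and resuspended in MRS broth brought to pH 2.0 with 1 M HCl, held anaerobically at 37°C for 60 min, then subcultured in MRS (pH 6.5) for 24 h anaerobically before MIC testing by broth microdilution (as for unstressed cells). Table footnote gives 18 h anaerobic regrowth after the stress. MIC is the median of four repetitions.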

Bifidobacterium bifidum [14] = test: Antimicrobial activity against 60 min 1 M HCl-stressed Bifidobacterium bifidum R0071 after 18 hrs; assay type: functional; outline: as §2
Bifidobacterium bifidum [15] = test: Antimicrobial activity against 60 min 1 M HCl-stressed Bifidobacterium bifidum BB12 after 18 hrs; assay type: functional; outline: as §2
Bifidobacterium breve [16] = test: Antimicrobial activity against 60 min 1 M HCl-stressed Bifidobacterium breve ATCC 15700 after 18 hrs; assay type: functional; outline: as §2
Bifidobacterium breve [17] = test: Antimicrobial activity against 60 min 1 M HCl-stressed Bifidobacterium breve R0070 after 18 hrs; assay type: functional; outline: as §2
[18] = Antimicrobial activity against 60 min 1 M HCl-stressed Bifidobacterium infantis ATCC 15697 after 18 hrs; assay type: functional, Bifidobacterium longum subsp. infantis; settings: Bifidobacterium longum; outline: as §2
Bifidobacterium longum [19] = test: Antimicrobial activity against 60 min 1 M HCl-stressed Bifidobacterium longum ATCC 15707 after 18 hrs; assay type: functional; outline: as §2
Bifidobacterium longum [20] = test: Antimicrobial activity against 60 min 1 M HCl-stressed Bifidobacterium longum R0175 after 18 hrs; assay type: functional; outline: as §2
Bifidobacterium longum [21] = test: Antimicrobial activity against 60 min 1 M HCl-stressed Bifidobacterium longum P/N 601377 after 18 hrs; assay type: functional; outline: as §2
[22] = system: Bifidobacterium pseudolongum; test: Antimicrobial activity against 60 min 1 M HCl-stressed Bifidobacterium pseudolongum ATCC 25562 after 18 hrs; assay type: functional; outline: as §2
[23] = system: Bifidobacterium thermophilum; test: Antimicrobial activity against 60 min 1 M HCl-stressed Bifidobacterium thermophilum ATCC 25866 after 18 hrs; assay type: functional; outline: as §2
Bifidobacterium animalis [24] = test: Antimicrobial activity against 90 mins oxgall-stressed Bifidobacterium animalis ATCC 27536 after 18 hrs; assay type: functional
Outline: (§3)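 Cells pelleted from mid-log MRS culture and resuspended in MRS (initial pH 6.5) with 0.3% (wt/vol) oxgall for 90 min anaerobically at 37°C. They were then regrown in MRS pH 6.5 for 24 h (footnote: 18 h) anaerobically and tested for MIC by the same broth microdilution assay. Median of four repetitions.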

Bifidobacterium bifidum [25] = test: Antimicrobial activity against 90 mins oxgall-stressed Bifidobacterium bifidum R0071 after 18 hrs; assay type: functional; outline: as §3
Bifidobacterium bifidum [26] = test: Antimicrobial activity against 90 mins oxgall-stressed Bifidobacterium bifidum ATCC 15696 after 18 hrs; assay type: functional; outline: as §3
Bifidobacterium bifidum [27] = test: Antimicrobial activity against 90 mins oxgall-stressed Bifidobacterium bifidum BB12 after 18 hrs; assay type: functional; outline: as §3
Bifidobacterium breve [28] = test: Antimicrobial activity against 90 mins oxgall-stressed Bifidobacterium breve ATCC 15700 after 18 hrs; assay type: functional; outline: as §3
Bifidobacterium breve [29] = test: Antimicrobial activity against 90 mins oxgall-stressed Bifidobacterium breve R0070 after 18 hrs; assay type: functional; outline: as §3
[30] = Antimicrobial activity against 90 mins oxgall-stressed Bifidobacterium infantis ATCC 15697 after 18 hrs; assay type: functional, Bifidobacterium longum subsp. infantis; settings: Bifidobacterium longum; outline: as §3
Bifidobacterium longum [31] = test: Antimicrobial activity against 90 mins oxgall-stressed Bifidobacterium longum ATCC 15707 after 18 hrs; assay type: functional; outline: as §3
Bifidobacterium longum [32] = test: Antimicrobial activity against 90 mins oxgall-stressed Bifidobacterium longum ATCC 15708 after 18 hrs; assay type: functional; outline: as §3
Bifidobacterium longum [33] = test: Antimicrobial activity against Bifidobacterium longum ATCC 15707; assay type: functional; outline: as §1
Bifidobacterium longum [34] = test: Antimicrobial activity against 90 mins oxgall-stressed Bifidobacterium longum R0175 after 18 hrs; assay type: functional; outline: as §3
Bifidobacterium longum [35] = test: Antimicrobial activity against 90 mins oxgall-stressed Bifidobacterium longum P/N 601377 after 18 hrs; assay type: functional; outline: as §3
[36] = system: Bifidobacterium pseudolongum; test: Antimicrobial activity against 90 mins oxgall-stressed Bifidobacterium pseudolongum ATCC 25562 after 18 hrs; assay type: functional; outline: as §3
[37] = system: Bifidobacterium thermophilum; test: Antimicrobial activity against 90 mins oxgall-stressed Bifidobacterium thermophilum ATCC 25866 after 18 hrs; assay type: functional; outline: as §3
Bifidobacterium animalis [38] = test: Antimicrobial activity against 90 mins hydrogen peroxide-stressed Bifidobacterium animalis ATCC 27536 after 18 hrs; assay type: functional
Outline: (§4)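 Stress applied for 90 min at 37°C under anaerobic conditions, using MRS (initial pH 6.5) containing H2O2 at each strain's own inhibitory concentration. The H2O2 level was set beforehand by microplate tolerance testing. Challenged cells were regrown in MRS for 24 h (footnote: 18 h) before MIC testing by broth microdilution. Median of four repetitions.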

Bifidobacterium bifidum [39] = test: Antimicrobial activity against 90 mins hydrogen peroxide-stressed Bifidobacterium bifidum R0071 after 18 hrs; assay type: functional; outline: as §4
Bifidobacterium bifidum [40] = test: Antimicrobial activity against 90 mins hydrogen peroxide-stressed Bifidobacterium bifidum BB12 after 18 hrs; assay type: functional; outline: as §4
Bifidobacterium breve [41] = test: Antimicrobial activity against 90 mins hydrogen peroxide-stressed Bifidobacterium breve ATCC 15700 after 18 hrs; assay type: functional; outline: as §4
Bifidobacterium breve [42] = test: Antimicrobial activity against 90 mins hydrogen peroxide-stressed Bifidobacterium breve R0070 after 18 hrs; assay type: functional; outline: as §4
Bifidobacterium longum [43] = test: Antimicrobial activity against 90 mins hydrogen peroxide-stressed Bifidobacterium longum ATCC 15707 after 18 hrs; assay type: functional; outline: as §4
Bifidobacterium longum [44] = test: Antimicrobial activity against 90 mins hydrogen peroxide-stressed Bifidobacterium longum ATCC 15708 after 18 hrs; assay type: functional; outline: as §4
Bifidobacterium longum [45] = test: Antimicrobial activity against 90 mins hydrogen peroxide-stressed Bifidobacterium longum R0175 after 18 hrs; assay type: functional; outline: as §4
Bifidobacterium longum [46] = test: Antimicrobial activity against 90 mins hydrogen peroxide-stressed Bifidobacterium longum P/N 601377 after 18 hrs; assay type: functional; outline: as §4
[47] = system: Bifidobacterium thermophilum; test: Antimicrobial activity against 90 mins hydrogen peroxide-stressed Bifidobacterium thermophilum ATCC 25866 after 18 hrs; assay type: functional; outline: as §4

SMILES: CC1(C)S[C@@H]2[C@H](NC(=O)[C@H](N)c3ccccc3)C(=O)N2[C@H]1C(=O)O [AMPICILLIN]
- MIC (Bifidobacterium animalis [1]): 15.6 µg/mL (≈ 44.6 µM)
- MIC (Bifidobacterium bifidum [2]): 1.9 µg/mL (≈ 5.44 µM)
- MIC (Bifidobacterium bifidum [3]): 0.98 µg/mL (≈ 2.8 µM)
- MIC (Bifidobacterium bifidum [4]): 31.2 µg/mL (≈ 89.3 µM)
- MIC (Bifidobacterium breve [5]): 3.9 µg/mL (≈ 11.2 µM)
- MIC [6]: 7.8 µg/mL (≈ 22.3 µM)
- MIC (Bifidobacterium longum [7]): 7.8 µg/mL (≈ 22.3 µM)
- MIC (Bifidobacterium longum [8]): 7.8 µg/mL (≈ 22.3 µM)
- MIC (Bifidobacterium longum [9]): 0.98 µg/mL (≈ 2.8 µM)
- MIC [10]: 3.9 µg/mL (≈ 11.2 µM)
- MIC [11]: 0.98 µg/mL (≈ 2.8 µM)
- MIC (Bifidobacterium breve [12]): 15.6 µg/mL (≈ 44.6 µM)
- MIC (Bifidobacterium animalis [13]): 0.98 µg/mL (≈ 2.8 µM)
- MIC (Bifidobacterium bifidum [14]): 0.98 µg/mL (≈ 2.8 µM)
- MIC (Bifidobacterium bifidum [15]): 0.98 µg/mL (≈ 2.8 µM)
- MIC (Bifidobacterium breve [16]): 0.98 µg/mL (≈ 2.8 µM)
- MIC (Bifidobacterium breve [17]): 3.9 µg/mL (≈ 11.2 µM)
- MIC [18]: 0.98 µg/mL (≈ 2.8 µM)
- MIC (Bifidobacterium longum [19]): 3.9 µg/mL (≈ 11.2 µM)
- MIC (Bifidobacterium longum [20]): 0.98 µg/mL (≈ 2.8 µM)
- MIC (Bifidobacterium longum [21]): 0.98 µg/mL (≈ 2.8 µM)
- MIC [22]: 0.98 µg/mL (≈ 2.8 µM)
- MIC [23]: 3.9 µg/mL (≈ 11.2 µM)
- MIC (Bifidobacterium animalis [24]): 0.98 µg/mL (≈ 2.8 µM)
- MIC (Bifidobacterium bifidum [25]): 0.98 µg/mL (≈ 2.8 µM)
- MIC (Bifidobacterium bifidum [26]): 0.98 µg/mL (≈ 2.8 µM)
- MIC (Bifidobacterium bifidum [27]): 0.98 µg/mL (≈ 2.8 µM)
- MIC (Bifidobacterium breve [28]): 3.9 µg/mL (≈ 11.2 µM)
- MIC (Bifidobacterium breve [29]): 0.98 µg/mL (≈ 2.8 µM)
- MIC [30]: 0.98 µg/mL (≈ 2.8 µM)
- MIC (Bifidobacterium longum [31]): 0.98 µg/mL (≈ 2.8 µM)
- MIC (Bifidobacterium longum [32]): 0.98 µg/mL (≈ 2.8 µM)
- MIC (Bifidobacterium longum [33]): 15.6 µg/mL (≈ 44.6 µM)
- MIC (Bifidobacterium longum [34]): 0.98 µg/mL (≈ 2.8 µM)
- MIC (Bifidobacterium longum [35]): 0.98 µg/mL (≈ 2.8 µM)
- MIC [36]: 0.98 µg/mL (≈ 2.8 µM)
- MIC [37]: 1.9 µg/mL (≈ 5.44 µM)
- MIC (Bifidobacterium animalis [38]): 3.9 µg/mL (≈ 11.2 µM)
- MIC (Bifidobacterium bifidum [39]): 0.98 µg/mL (≈ 2.8 µM)
- MIC (Bifidobacterium bifidum [40]): 0.98 µg/mL (≈ 2.8 µM)
- MIC (Bifidobacterium breve [41]): 3.9 µg/mL (≈ 11.2 µM)
- MIC (Bifidobacterium breve [42]): 0.98 µg/mL (≈ 2.8 µM)
- MIC (Bifidobacterium longum [43]): 0.98 µg/mL (≈ 2.8 µM)
- MIC (Bifidobacterium longum [44]): 3.9 µg/mL (≈ 11.2 µM)
- MIC (Bifidobacterium longum [45]): 1.9 µg/mL (≈ 5.44 µM)
- MIC (Bifidobacterium longum [46]): 0.98 µg/mL (≈ 2.8 µM)
- MIC [47]: 3.9 µg/mL (≈ 11.2 µM)
